Test results from ChEMBL document CHEMBL2021766, “Antiplasmodial activity of novel keto-enamine chalcone-chloroquine based hybrid pharmacophores” (Bioorg Med Chem, 2012).
Converted amounts (≈) assume the structure as drawn.

Tests used:
Plasmodium falciparum = test: Antimalarial activity against chloroquine-sensitive ring stage Plasmodium falciparum 3D7 after 72 hrs by SYBR Green-I assay; type: functional, organism-based; details: 3D7, 72 h
Method in brief: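 Asynchronous P. falciparum 3D7 culture (over 80% ring stages), 1.0% parasitized cell suspension at 0.8% parasitaemia, incubated with twofold serial dilutions at 37 °C, 5% CO2/air, 72 h. Lysis buffer with 1× SYBR Green-I added, 1 h at 37 °C. Fluorescence read at 485/530 nm excitation/emission. IC50 from triplicate experiments.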

Plasmodium yoelii [1] = test: Inhibition of beta-hematin formation in Plasmodium yoelii infected Swiss mouse plasma using hemin as substrate after 16 hrs by spectrophotometry; type: functional
Method in brief: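 Plasma taken by cardiac puncture into 2.0% citrate from male Swiss mice (15–20 g) infected with 1 × 10^5 P. yoelii RBCs, at about 50% parasitemia. Mix: 100 mM sodium acetate pH 5.1, 50 µL plasma, 100 µM hemin, compound, in triplicate, 37 °C for 16 h with shaking. Pellet washed in Tris–HCl pH 7.4 with 2.5% SDS. IC50 = 50% inhibition; three experiments in triplicate.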

[2] = Selectivity index, ratio of CC50 for monkey Vero cells to IC50 for chloroquine-sensitive ring stage Plasmodium falciparum 3D7; type: functional
Method in brief: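 Vero cells exposed to dilutions of test agents for 72 h; MTT read-out (modified Mosmann method); CC50 by non-linear regression. Ratio taken against the 3D7 IC50 from SYBR Green-I assay.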

Plasmodium yoelii [3] = test: Antimalarial activity against chloroquine-resistant Plasmodium yoelii N-67 infected Swiss mouse assessed as suppression of parasitemia at 100 mg/kg/day, po qd for 4 days measured on day 4; type: functional; details: N-67, 96 h
Method in brief: (§1)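 Swiss mice infected with P. yoelii N-67 (1 × 10⁵ parasitized RBC, day 0). Test agents were given as aqueous suspensions with a few drops of Tween 80, orally at 100 mg/kg/day, once daily on days 0–3, to groups of five. Parasitaemia was read from thin blood smears on days 4 and 6. Percent suppression was calculated from group means versus untreated controls. Survival and cure were followed to day 30.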

Plasmodium yoelii [4] = test: Antimalarial activity against chloroquine-resistant Plasmodium yoelii N-67 infected Swiss mouse assessed as suppression of parasitemia at 100 mg/kg/day, po qd for 4 days measured on day 6; type: functional; method in brief: as §1
Plasmodium yoelii [5] = test: Antimalarial activity against chloroquine-resistant Plasmodium yoelii N-67 infected Swiss mouse assessed as mean survival time at 100 mg/kg/day, po qd for 4 days; type: functional; method in brief: as §1
Plasmodium yoelii [6] = test: Antimalarial activity against chloroquine-resistant Plasmodium yoelii N-67 infected Swiss mouse assessed as suppression of parasitemia at 10 mg/kg/day, po qd for 4 days measured on day 6; type: functional
Plasmodium yoelii [7] = test: Antimalarial activity against chloroquine-resistant Plasmodium yoelii N-67 infected Swiss mouse assessed as suppression of parasitemia at 20 mg/kg/day, po qd for 4 days measured on day 4; type: functional; details: N-67, 96 h
Plasmodium yoelii [8] = test: Antimalarial activity against chloroquine-resistant Plasmodium yoelii N-67 infected Swiss mouse assessed as mean survival time at 20 mg/kg/day, po qd for 4 days; type: functional
Plasmodium yoelii [9] = test: Antimalarial activity against chloroquine-resistant Plasmodium yoelii N-67 infected Swiss mouse assessed as suppression of parasitemia at 10 mg/kg/day, po qd for 4 days measured on day 4; type: functional; details: N-67, 96 h
Plasmodium yoelii [10] = test: Antimalarial activity against chloroquine-resistant Plasmodium yoelii N-67 infected Swiss mouse assessed as suppression of parasitemia at 20 mg/kg/day, po qd for 4 days measured on day 6; type: functional
Plasmodium yoelii [11] = test: Antimalarial activity against chloroquine-resistant Plasmodium yoelii N-67 infected Swiss mouse assessed as mean survival time at 10 mg/kg/day, po qd for 4 days; type: functional

| SMILES | IC50 (Plasmodium falciparum) [µg/mL] | IC50 (Plasmodium yoelii [1]) [µg/mL] | Ratio CC50/IC50 [2] | inhibition in vivo at 100 mg/kg/day (Plasmodium yoelii [3]) [%] | inhibition in vivo at 100 mg/kg/day (Plasmodium yoelii [4]) [%] | MST (Plasmodium yoelii [5]) [days] | also measured |
| --- | --- | --- | --- | --- | --- | --- | --- |
| CCC(C)C1=CC(/C=C/C(=O)c2ccco2)=CC(=C\Nc2ccc(Nc3ccnc4cc(Cl)ccc34)cc2)/C1=O (stereo not given) | 0.08 (≈ 0.145 µM) | 3.21 (≈ 5.84 µM) | 678.11 | – | – | – | – |
| CCC(C)C1=CC(/C=C/C(=O)c2ccco2)=CC(=C\NCCNc2ccnc3cc(Cl)ccc23)/C1=O (stereo not given) | 0.00709 (≈ 0.0141 µM) | 2.89 (≈ 5.76 µM) | 1138.22 | 99.5 | 85.8 | 17.6 | – |
| CCC(C)C1=CC(/C=C/C(=O)c2cccs2)=CC(=C\NCCNc2ccnc3cc(Cl)ccc23)/C1=O (stereo not given) | 0.0091 (≈ 0.0176 µM) | 2.62 (≈ 5.06 µM) | 1373.63 | 99.4 | 86.7 | 18.2 | – |
| CC(C)(C)C1=CC(/C=C/C(=O)c2ccc(F)cc2)=CC(=C\NCCNc2ccnc3cc(Cl)ccc23)/C1=O | 0.00719 (≈ 0.0136 µM) | 13.8 (≈ 26 µM) | 1499.3 | 99.9 | 97 | 18.4 | – |
| CC(C)(C)C1=CC(/C=C/C(=O)c2ccc(Cl)cc2)=CC(=C\NCCNc2ccnc3cc(Cl)ccc23)/C1=O | 0.0282 (≈ 0.0515 µM) | 8.06 (≈ 14.7 µM) | 868.3 | – | – | – | – |
| CC(C)(C)C1=CC(/C=C/C(=O)c2ccc(Br)cc2)=CC(=C\NCCNc2ccnc3cc(Cl)ccc23)/C1=O | 0.00464 (≈ 0.00785 µM) | 21.9 (≈ 37.1 µM) | 1883.62 | 99.9 | 96.7 | 17.6 | – |
| CC1=CC(/C=C/C(=O)c2ccc(O)cc2)=CC(=C\NCCCNc2ccnc3cc(Cl)ccc23)/C1=O | 0.0351 (≈ 0.0702 µM) | 3.48 (≈ 6.96 µM) | 505.98 | – | – | – | – |
| COc1ccc(C(=O)/C=C/C2=CC(=C\NCCCNc3ccnc4cc(Cl)ccc34)/C(=O)C(C)=C2)cc1 | 0.0388 (≈ 0.0754 µM) | 5.34 (≈ 10.4 µM) | 295.66 | – | – | – | – |
| CC1=CC(/C=C/C(=O)c2ccc(Cl)cc2)=CC(=C\NCCCNc2ccnc3cc(Cl)ccc23)/C1=O | 0.0429 (≈ 0.0827 µM) | 2.9 (≈ 5.59 µM) | 513.99 | – | – | – | – |
| CCC(C)C1=CC(/C=C/C(=O)c2ccc(O)cc2)=CC(=C\NCCCNc2ccnc3cc(Cl)ccc23)/C1=O (stereo not given) | 0.0424 (≈ 0.0783 µM) | 2.93 (≈ 5.41 µM) | 486.57 | – | – | – | – |
| CCC(C)C1=CC(/C=C/C(=O)c2ccc(OC)cc2)=CC(=C\NCCCNc2ccnc3cc(Cl)ccc23)/C1=O (stereo not given) | 0.0418 (≈ 0.0752 µM) | 6.59 (≈ 11.9 µM) | 549.12 | – | – | – | – |
| CCC(C)C1=CC(/C=C/C(=O)c2ccc(Cl)cc2)=CC(=C\NCCCNc2ccnc3cc(Cl)ccc23)/C1=O (stereo not given) | 0.0419 (≈ 0.0748 µM) | 6.08 (≈ 10.8 µM) | 491.77 | – | – | – | – |
| COc1ccc(C(=O)/C=C/C2=CC(=C\Nc3ccc(Nc4ccnc5cc(Cl)ccc45)cc3)/C(=O)C(C)=C2)cc1 | 0.201 (≈ 0.366 µM) | 4.35 (≈ 7.94 µM) | 315.33 | – | – | – | – |
| CC1=CC(/C=C/C(=O)c2ccc(F)cc2)=CC(=C\Nc2ccc(Nc3ccnc4cc(Cl)ccc34)cc2)/C1=O | 0.16 (≈ 0.299 µM) | 3.78 (≈ 7.05 µM) | 407.52 | – | – | – | – |
| CC(C)(C)C1=CC(/C=C/C(=O)c2ccc(Cl)cc2)=CC(=C\Nc2ccc(Nc3ccnc4cc(Cl)ccc34)cc2)/C1=O | 0.38 (≈ 0.639 µM) | 7.88 (≈ 13.3 µM) | 196.7 | – | – | – | – |
| CC(C)(C)C1=CC(/C=C/C(=O)c2ccc(Br)cc2)=CC(=C\Nc2ccc(Nc3ccnc4cc(Cl)ccc34)cc2)/C1=O | > 0.1 | 13.9 (≈ 21.8 µM) | – | – | – | – | – |
| CC1=CC(/C=C/C(=O)c2ccc(C)cc2)=CC(=C\NCCNc2ccnc3cc(Cl)ccc23)/C1=O | 0.00975 (≈ 0.0201 µM) | 2.91 (≈ 6.01 µM) | 1034.23 | 99.8 | 88.7 | 17.6 | – |
| CC1=CC(/C=C/C(=O)c2ccc(O)cc2)=CC(=C\NCCNc2ccnc3cc(Cl)ccc23)/C1=O | 0.00363 (≈ 0.00747 µM) | 2.89 (≈ 5.95 µM) | 27548.21 | – | – | – | – |
| COc1ccc(C(=O)/C=C/C2=CC(=C\NCCNc3ccnc4cc(Cl)ccc34)/C(=O)C(C)=C2)cc1 | 0.0167 (≈ 0.0333 µM) | 3.01 (≈ 6.02 µM) | 1137.97 | – | – | – | – |
| CC1=CC(/C=C/C(=O)c2ccc(F)cc2)=CC(=C\NCCNc2ccnc3cc(Cl)ccc23)/C1=O | 0.0109 (≈ 0.0222 µM) | 2.91 (≈ 5.96 µM) | 1034.23 | 99.5 | 83.5 | 15.6 | – |
| CC1=CC(/C=C/C(=O)c2ccc(Cl)cc2)=CC(=C\NCCNc2ccnc3cc(Cl)ccc23)/C1=O | 0.0222 (≈ 0.044 µM) | 2.99 (≈ 5.93 µM) | 3755.43 | – | – | – | – |
| CC1=CC(/C=C/C(=O)c2ccc(Br)cc2)=CC(=C\NCCNc2ccnc3cc(Cl)ccc23)/C1=O | 0.0188 (≈ 0.0343 µM) | 7.6 (≈ 13.8 µM) | 1114.59 | 99.7 | 80.6 | 18 | – |
| COc1cc(C(=O)/C=C/C2=CC(=C\NCCNc3ccnc4cc(Cl)ccc34)/C(=O)C(C)=C2)cc(OC)c1OC | 0.0107 (≈ 0.0191 µM) | 9.61 (≈ 17.2 µM) | 1392.22 | 99.8 | 82.1 | 17 | – |
| CC1=CC(/C=C/C(=O)c2cccs2)=CC(=C\NCCNc2ccnc3cc(Cl)ccc23)/C1=O | 0.00975 (≈ 0.0205 µM) | 3.1 (≈ 6.51 µM) | 1414.59 | 99.8 | 82.3 | 16.2 | – |
| CCC(C)C1=CC(/C=C/C(=O)c2ccccc2)=CC(=C\NCCNc2ccnc3cc(Cl)ccc23)/C1=O (stereo not given) | 0.0136 (≈ 0.0266 µM) | 3.15 (≈ 6.15 µM) | 498.54 | 99.6 | 83.2 | 14.6 | – |
| CCC(C)C1=CC(/C=C/C(=O)c2ccc(O)cc2)=CC(=C\NCCNc2ccnc3cc(Cl)ccc23)/C1=O (stereo not given) | 0.022 (≈ 0.0417 µM) | 2.71 (≈ 5.13 µM) | 1071.27 | – | – | – | – |
| CCC(C)C1=CC(/C=C/C(=O)c2ccc(OC)cc2)=CC(=C\NCCNc2ccnc3cc(Cl)ccc23)/C1=O (stereo not given) | 0.0183 (≈ 0.0337 µM) | 12.6 (≈ 23.2 µM) | 1058.05 | – | – | – | – |
| CCC(C)C1=CC(/C=C/C(=O)c2ccc(Cl)cc2)=CC(=C\NCCNc2ccnc3cc(Cl)ccc23)/C1=O (stereo not given) | 0.0179 (≈ 0.0328 µM) | 11.2 (≈ 20.5 µM) | 1014.51 | – | – | – | – |
| CCN(CC)CCCC(C)Nc1ccnc2cc(Cl)ccc12 (stereo not given) [CHLOROQUINE] | – | 3.65 (≈ 11.4 µM) | – | – | – | – | inhibition in vivo at 10 mg/kg/day (Plasmodium yoelii [6]): 93.6%; inhibition in vivo at 20 mg/kg/day (Plasmodium yoelii [7]): 99%; MST (Plasmodium yoelii [8]): >28 days; inhibition in vivo at 10 mg/kg/day (Plasmodium yoelii [9]): 99%; inhibition in vivo at 20 mg/kg/day (Plasmodium yoelii [10]): 93.9%; MST (Plasmodium yoelii [11]): 13.6 days |
